Experiments:
[1] = Octanol–water partition coefficient, shake-flask method; format: physicochemical
How it was run: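 Shake-flask partitioning was run at 25 and 37 °C in water, SGF (pH 1.2), SIF (pH 6.8) or SBF (pH 7.4). Fluids were prepared per USP without enzyme and pre-saturated with n-octanol (24 h shaking, 24 h separation). Test compound in buffer-saturated octanol (5 mL) was shaken 24 h with 5 mL octanol-saturated buffer, then centrifuged 10 min. The octanol phase was read by UV at 200 nm, and log Ko/w = log Co/(C−Co).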

[2] = tested on: Staphylococcus aureus ATCC29213; assay: Antibacterial activity, broth dilution MIC; format: cell-based; conditions: S. aureus, n = 3
[3] = Thermal stability by TG/DTG; format: physicochemical; conditions: first decomposition process, 10 K min^−1, argon
How it was run: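 Simultaneous thermal analysis ran from 30–500 °C at 10 K min−1 on 3–5 mg sample in an Al2O3 crucible, with α-Al2O3 as reference. Argon served as protective gas at 20 mL min−1 and as purge gas at 60 mL min−1.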

[4] = Conductivity in low concentration region; format: physicochemical; conditions: in water
How it was run: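 Conductivity of aqueous test compound solutions was measured at each temperature in double-distilled deionized water (0.8 − 1.0 × 10−4 S m−1 at 298.15 K). The digital meter and electrode were calibrated with standard KCl, and the thermostat held ±0.02 K; relative standard uncertainty was ±3%.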

[5] = tested on: human hepatocellular carcinoma cell line HepG2; assay: Cell toxicity assay, MTT; format: cell-based; conditions: HepG2, MTT, 24 h, n = 3
[6] = tested on: Candida albicans ATCC10231; assay: Antimicrobial activity, broth dilution MIC; format: cell-based; conditions: C. albicans, n = 3
[7] = tested on: human lung cancer cell line A549; assay: Cell toxicity assay, MTT; format: cell-based; conditions: A549, MTT, 24 h, n = 3
[8] = Density measurement, apparent molar volume at infinite dilution in water; format: physicochemical; conditions: aqueous solution
How it was run: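 Solution density was measured with a vibrating-tube densitometer calibrated with dry air and double-distilled water, with Peltier temperature control at ±0.01 K and density uncertainty 2.0 × 10−4 g cm−3. Apparent molar volumes were computed versus molality. Infinite-dilution values came from the Redlich–Mayer equation with empirical parameters Sv and Bv.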

[9] = Steady-state fluorescence with pyrene probe; format: physicochemical; conditions: 298.15 K
How it was run: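 Pyrene (1 μM) served as probe at 298.15 K. Excitation was 335 nm, emission 355–650 nm, slits 2.5 nm, 700 V, 240 nm min−1, in a 1 cm quartz cuvette. cmc came from a Boltzmann fit of I1/I3 (373/384 nm). For Nagg, test compound at 2.5 cmc was quenched with cetylpyridinium chloride at 0.2–1.0 × 10−4 mol dm−3, and Nagg was derived from linear ln(I0/I) versus [Q].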

[10] = tested on: Escherichia coli ATCC25922; assay: Antibacterial activity, broth dilution MIC; format: cell-based; conditions: E. coli, n = 3
[11] = Aggregation in water by electrical conductivity; format: physicochemical; conditions: for cmc: conductivity, water; for ionization degree α: micelle (cmc); for ΔG^0m / ΔH^0m / ΔS^0m / −TΔS^0m: micellization (cmc)
How it was run: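 Conductivity of aqueous test compound solutions was measured with a digital conductivity meter and electrode, calibrated against standard KCl, with a thermostat holding ±0.02 K and ±3% relative uncertainty. cmc and cac were taken from the break points, found by fitting the Aguiar equation. α came from the ratio of post- to pre-transition slopes (A2/A1), and micellization thermodynamic functions from the mass action model.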

[12] = tested on: Cutibacterium acnes ATCC6919; assay: Antibacterial activity, broth dilution MIC; format: cell-based; conditions: C. acnes, n = 3

## CCCCCCC(=O)O.O=C1CCC[C@@H]2[C@H]3CCCN4CCC[C@@H](CN12)[C@@H]34 [[Mat][C7]]
[1]; pH = 1.2 (SGF), 25 °C
  Log K o/w: −0.36
[1]; pH = 1.2 (SGF), 37 °C
  Log K o/w: 0.07
[1]; pH = 6.8 (SIF), 25 °C
  Log K o/w: 0.01
[1]; pH = 6.8 (SIF), 37 °C
  Log K o/w: 0.25
[1]; pH = 7.0 (ultrapure water), 25 °C
  Log K o/w: 0.42
[1]; pH = 7.0 (ultrapure water), 37 °C
  Log K o/w: 0.69
[1]; pH = 7.4 (SBF), 25 °C
  Log K o/w: 0.83
[1]; pH = 7.4 (SBF), 37 °C
  Log K o/w: 1.01
[2]
  MIC: 132.1 mM
[3]
  T onset (onset decomposition temperature): 185.5 °C
[4]; 298.15 K
  Association constant KA: 6.11 ± 0.61 dm^3 mol^−1
  Limiting molar conductivity Λ0: 47.78 ± 0.03 S cm^2 mol^−1
[4]; 303.15 K
  Association constant KA: 3.91 ± 0.48 dm^3 mol^−1
  Limiting molar conductivity Λ0: 52.96 ± 0.03 S cm^2 mol^−1
[4]; 308.15 K
  Association constant KA: 1.53 ± 0.37 dm^3 mol^−1
  Limiting molar conductivity Λ0: 59.37 ± 0.03 S cm^2 mol^−1
[5]
  IC50: 4.47 mM
[6]
  MIC: 66.0 mM
[7]
  IC50: 14 mM
[8]; 293.15 K
  Apparent molar volume at infinite dilution V^0 2,φ: 321.56 ± 0.09 cm^3 mol^−1
[8]; 298.15 K
  Apparent molar volume at infinite dilution V^0 2,φ: 323.31 ± 0.11 cm^3 mol^−1
[8]; 303.15 K
  Apparent molar volume at infinite dilution V^0 2,φ: 324.72 ± 0.10 cm^3 mol^−1
[8]; 308.15 K
  Apparent molar volume at infinite dilution V^0 2,φ: 326.82 ± 0.20 cm^3 mol^−1
[9]; Fluorescence (pyrene I1/I3), water
  cmc: 0.00554 mol/kg
[9]; ST = 2.5 cmc, fluorescence quenching with CPC
  N agg (aggregation number): 25
[10]
  MIC: 33.0 mM
[11]; 293.15 K
  cmc: 0.00511 mol/kg
  ionization degree α: 0.8986
  ΔG^0m: -5.961 kcal/mol
  ΔH^0m: -0.956 kcal/mol
  ΔS^0m: 71.43 J mol^−1 K^−1
  −TΔS^0m: -5.005 kcal/mol
[11]; 298.15 K
  cmc: 0.00524 mol/kg
  ionization degree α: 0.8976
  ΔG^0m: -6.054 kcal/mol
  ΔH^0m: -0.92 kcal/mol
  ΔS^0m: 72.03 J mol^−1 K^−1
  −TΔS^0m: -5.134 kcal/mol
[11]; 303.15 K
  cmc: 0.00536 mol/kg
  ionization degree α: 0.8989
  ΔG^0m: -6.133 kcal/mol
  ΔH^0m: -0.88 kcal/mol
  ΔS^0m: 72.51 J mol^−1 K^−1
  −TΔS^0m: -5.253 kcal/mol
[11]; 308.15 K
  cmc: 0.00549 mol/kg
  ionization degree α: 0.8927
  ΔG^0m: -6.252 kcal/mol
  ΔH^0m: -0.839 kcal/mol
  ΔS^0m: 73.51 J mol^−1 K^−1
  −TΔS^0m: -5.413 kcal/mol
[11]; 313.15 K
  cmc: 0.00558 mol/kg
  ionization degree α: 0.8987
  ΔG^0m: -6.31 kcal/mol
  ΔH^0m: -0.786 kcal/mol
  ΔS^0m: 73.80 J mol^−1 K^−1
  −TΔS^0m: -5.523 kcal/mol
[12]
  MIC: 66.0 mM
